# Assay outcomes deposited in PubChem BioAssay by The Scripps Research Institute Molecular Screening Center.
# GalR3 antagonist: human GalR3 antagonism; inhibition, % at 3 µM; HEK293 GalR3-CNG cAMP membrane potential fluorescence; galR3 body fused to GalR1 C-terminus; actives 0.44% (n = 360,000); AID 651719; O60755;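 active = inhibition above the screen-wide average plus 3 SD, cut at about 13% in these data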;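 note: forskolin and galanin both at EC90 stimulate the cells; cAMP rise reported by CNG channel membrane potential dye signal; 0% = forskolin plus galanin with DMSO and 100% = forskolin alone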
# OX1R antag-1: antagonists of human orexin 1 receptor | inhibition, % at 5 µM | O43613 | CHO/OX1R cells, Fluo-8 calcium fluorescence, orexin A | AID 434989 | actives 0.43% (n = 330,000);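 active = inhibition above its plate's threshold, mean inhibition of all tested compounds on the plate plus 3 SD, cut at about 37% in these data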;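 note: 0% = orexin A challenge wells and 100% = SB-334867-A antagonist wells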
# Target sequence (O43613 whole entry, looked up): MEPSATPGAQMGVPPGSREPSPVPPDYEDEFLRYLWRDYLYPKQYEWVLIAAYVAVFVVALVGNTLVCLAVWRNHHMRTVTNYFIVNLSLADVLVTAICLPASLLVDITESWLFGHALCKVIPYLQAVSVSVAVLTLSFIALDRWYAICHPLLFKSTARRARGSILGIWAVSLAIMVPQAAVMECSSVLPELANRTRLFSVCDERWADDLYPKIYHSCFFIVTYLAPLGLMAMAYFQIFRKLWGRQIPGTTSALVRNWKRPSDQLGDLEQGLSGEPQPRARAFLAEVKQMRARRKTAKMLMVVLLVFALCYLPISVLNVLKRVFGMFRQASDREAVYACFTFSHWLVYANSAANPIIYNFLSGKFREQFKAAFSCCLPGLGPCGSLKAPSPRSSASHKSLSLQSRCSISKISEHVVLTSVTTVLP
# OX1R antag-2: antagonists of human orexin 1 receptor (OX1R); OX1R-expressing cells, FRET antagonist read-out; inhibition, % at 6.6 µM; actives 1.8% (n = 330,000); AID 485270; in the data active = inhibition mostly above about 38%, no sharp cut-off; inactive = mostly below about 40%;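 note: 0% = agonist challenge alone and 100% = reference antagonist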
# CHO parental Ca: counter-screen: ATP calcium response change in parental CHO cells. parental CHO-K1, ATP-induced calcium, Fluo-8 fluorescence. inhibition, % at 5.6 µM. actives 0.63% (n = 330,000). AID 463079;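 active = inhibition above that plate's mean sample inhibition plus 3 SD, cut at about 26% in these data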;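 note: 0% = ATP-challenged DMSO wells and 100% = DMSO wells without ATP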
#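 material = parental CHO cells | also added = ATP as calcium-mobilizing challenge | dosing = single point at 5.6 µM | detection = intracellular calcium via Fluo-8 no-wash fluorescent dye | read-out = % inhibition | benchmarks = low control ATP plus DMSO, high control DMSO only | repeats = one well per compound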
# GPR7 antagonist: antagonists of human GPR7 (neuropeptides B/W receptor 1); P48145; GPR7-expressing cells, fluorescence antagonist assay; inhibition, % at 4.4 µM; actives 1.1% (n = 290,000); AID 1861; in the data active = inhibition above about 16%, passing the limit was not always enough;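 note: cells stimulated with the agonist NPW; 0% = agonist with vehicle and 100% = vehicle without agonist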
# * marks the source's active call; other numbers are inactive results; nt = no result shown. Most compounds without a hit are left out; they make up all but 3.1% or so of the library.
SMILES,GalR3 antagonist,OX1R antag-1,OX1R antag-2,CHO parental Ca,GPR7 antagonist
COC(=O)C1=C(C)N(C)C(=NCC2CC2)NC1c1cccc(Cl)c1 (stereo not given),-6.1,nt,nt,nt,nt
Cc1c(C(=O)Nc2ccc(F)cc2)nnn1-c1cccc(C(F)(F)F)c1,1.1,4.0,36.1,48.8*,-18.8
COc1ccc(-c2cc(C(=O)OCC(=O)Nc3ccc4c(c3)OCO4)c3ccccc3n2)cc1,0.9,-7.5,65.0*,-10.3,-6.3
CC1CCC/C(=N\NC(=S)NCc2ccccc2)C1 (stereo not given),-4.9,-18.3,14.6,-9.6,-20.5
CC1=NN(c2ccccc2)C(=O)/C1=C/c1c(O)n(-c2ccc(F)c(Cl)c2)[nH]c1=O,nt,5.0,74.2*,-4.0,-11.4
COc1ccc(OC(C)C(=O)Nc2ccc([N+](=O)[O-])cc2)cc1 (stereo not given),-6.8,-1.2,16.2,-9.3,20.1
Oc1ccccc1-c1nc(NCc2ccco2)c2ccccc2n1,-6.7,-20.1,39.6*,-17.2,-16.8
O=C(O)c1ccc(S(=O)(=O)c2ccc3c(c2)C(=O)N(CC2CCCO2)C3=O)cc1 (stereo not given),-3.4,-2.5,42.1,1.4,16.6
O=C1c2cccc3cccc(c23)C(=O)N1c1nncs1,-0.9,-24.8,75.1*,-12.2,-4.7
C=C(C)CN(CC)C(=O)CN1C(=O)NC2(CCCc3ccccc32)C1=O (stereo not given),-0.6,-11.5,23.1,-7.5,11.9
CCn1c(SCC(=O)Nc2ccc3[nH]c(=O)[nH]c3c2)nc2ccccc21,-1.7,10.6,5.1,-10.9,nt
Nc1nc(N)nc(-c2ccccc2O)n1,-3.8,-6.6,30.1,-14.5,0.7
CCOc1ccc(NC(=S)Nc2ccc3nsnc3c2)cc1,2.4,-12.1,113.3*,-12.2,11.0
Cc1ccc(-n2c(SCC(=O)N(C)C)nnc2-c2ccco2)cc1,-7.6,-15.7,-1.6,-16.1,4.5
Cc1cc(C)cc(N(CC(=O)NCCSc2ccccn2)S(=O)(=O)c2ccccc2)c1,-3.5,-12.4,32.2,-32.2,-10.8
CCOc1nc2cnccc2n(CC(=O)Nc2c(C)cccc2CC)c1=O,4.6,-19.5,8.0,-8.9,10.3
COc1cccc(NC(=O)CCc2nc(-c3ccccc3F)no2)c1,-5.7,0.0,2.7,-13.7,-1.4
CCOC(=O)c1c(C)oc2c1c(CN1CCN(C(=O)OCC)CC1)c(O)c1ccccc12,0.0,1.4,69.8*,-14.6,-10.0
Cc1ccc(OCC(=O)N2N=C(C(F)(F)F)CC2(O)C(C)(C)C)cc1C (stereo not given),-5.9,29.7,28.9,80.0*,4.2
Cc1ccc(Nc2nc(NCc3ccco3)c3ccccc3n2)cc1,-10.8,47.3*,33.5,56.5*,34.2*
Cc1ccc(C(=O)N(CCc2ccccc2)Cc2ccccc2)cc1S(=O)(=O)N1CCCCC1,-6.2,1.1,13.9,34.9*,nt
COCCCN1C(=O)c2ccc(C(=O)OCC(=O)NCCc3ccccc3)cc2C1=O,-5.5,-24.3,33.0,-19.2,-5.5
CSc1ccccc1NC(=O)c1cc(-c2cccs2)on1,-7.1,-9.6,54.1*,-7.5,-2.3
CC(NC(=O)c1ccco1)C(=O)N1CCN(c2cccc(Cl)c2)CC1 (stereo not given),-3.0,-13.6,3.1,-6.8,nt
CC(C)c1[nH]nc2c1C(c1ccc(F)cc1)NC2=O (stereo not given),-6.2,nt,nt,nt,nt
SMILES,GalR3 antagonist,OX1R antag-1,OX1R antag-2,CHO parental Ca,GPR7 antagonist
COc1cccc(/C=N/NC(=O)CSc2nnc(C)n2-c2ccccc2)c1O,-1.8,-15.6,22.6,-12.8,-4.0
CN(C)c1ccc(-c2nc3ccccc3c(=O)[nH]2)cc1,-3.8,17.1,57.4*,-4.5,-11.9
O=C(CN1CCCC1c1cccs1)Nc1cc(S(=O)(=O)N2CCCC2)ccc1Cl (stereo not given),-5.9,-23.0,18.6,-15.3,nt
COc1cc(C(=O)Nc2cccc3cccnc23)cc(OC)c1OC,-2.8,-37.8,25.9,-27.2,3.2
O=S(=O)(CCc1nc2ccccc2o1)c1ccc2ccccc2c1,-1.9,2.3,45.1*,-11.7,-2.3
COc1ccc(N2CCN(c3ncnc4c3[nH]c3ccccc34)CC2)cc1,-5.2,70.6*,89.1*,75.0*,8.2
